From ChEMBL document CHEMBL1629489, “Novel 6-[(hetero)arylamino]thieno[3,2-b]pyridines: synthesis and antitumoral activities” (2010)

Key:
Type in all cases: functional
MCF7 = assay: Growth inhibition of human MCF7 cells after 48 hrs by sulforhodamine B assay; conditions: MCF7, 48 h
Procedure, shortened: (§1)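 Adherent cells in RPMI-1640 with 5% heat-inactivated FBS, 2 mM glutamine and penicillin/streptomycin at 37 °C and 5% CO₂. Plated at 1.5 × 10⁵ cells/mL (MCF-7) or 0.75 × 10⁵ cells/mL (A375-C5, NCI-H460), then incubated 24 h. Exposed 48 h to five serial dilutions from DMSO stocks (≤0.25% DMSO). SRB staining, absorbance at 492 nm. GI50 is the mean ± SEM of three independent duplicate experiments.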

NCI-H460 = assay: Growth inhibition of human NCI-H460 cells after 48 hrs by sulforhodamine B assay; conditions: NCI-H460, 48 h; procedure, shortened: as §1
[1] = Growth inhibition of human A375-C5 cells after 48 hrs by sulforhodamine B assay; conditions: A375-C5, 48 h; procedure, shortened: as §1

Row | SMILES | GI50 (MCF7) [µM] | GI50 (NCI-H460) [µM] | GI50 [1] [µM]
1 | COC(=O)c1sc2cc(Nc3ccc(F)cc3Br)cnc2c1N | 28.9 | 31.3 | 34
2 | COC(=O)c1sc2cc(Nc3nc4ccccc4s3)cnc2c1N | 6 | 6.4 | 3.5
3 | COC(=O)c1sc2cc(Nc3nccc4ccccc34)cnc2c1N | > 150 | > 150 | > 150
4 | COC(=O)c1sc2cc(Nc3ccccn3)cnc2c1N | > 150 | > 150 | > 150
5 | COC(=O)c1sc2cc(Nc3ncccn3)cnc2c1N | > 150 | > 150 | > 150
6 | COc1cccc2c1C(=O)c1c(O)c3c(c(O)c1C2=O)C[C@@](O)(C(=O)CO)C[C@@H]3O[C@H]1C[C@H](N)[C@H](O)[C@H](C)O1 [DOXORUBICIN] | 0.0433 | 0.0356 | 0.13

Second part, led by results:

Row | GI50 (MCF7) [µM] | GI50 (NCI-H460) [µM] | SMILES | GI50 [1] [µM]
7 | 30 | 26.2 | COC(=O)c1sc2cc(Nc3ccc(OC)c(OC)c3)cnc2c1N | 26.3
8 | 124 | 95 | COC(=O)c1sc2cc(Nc3ccc(OC)cc3)cnc2c1N | > 150
9 | 26.3 | 26.3 | COC(=O)c1sc2cc(Nc3ccc(OC)cc3OC)cnc2c1N | 27.3
10 | > 150 | > 150 | COC(=O)c1sc2cc(Nc3cc(OC)cc(OC)c3)cnc2c1N | > 150
11 | 22.1 | 21.7 | COC(=O)c1sc2cc(Nc3cc(OC)ccc3Cl)cnc2c1N | 25.8
12 | 28.9 | 30.9 | COC(=O)c1sc2cc(Nc3ccccc3Br)cnc2c1N | 34.1
13 | 18.1 | 15.8 | COC(=O)c1sc2cc(Nc3ccc4[nH]ccc4c3)cnc2c1N | 17.3
14 | 82.4 | 49.4 | COC(=O)c1sc2cc(Nc3cccnc3)cnc2c1N | > 150
